pIC50: −log10 of the molar value. The source made the active and inactive calls. The calls are words filed in the database; no cut-off is given here.
Tests used:
HL-60 = assay: Concentration inhibiting the differentiation-inducing activity of all-trans-retinoic acid (ATRA)(1*10e-8M) in human promyelocytic leukemia cells; format: functional, cell-based
Procedure, shortened: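 HL-60 cells at 1 × 10^5 cells/mL, 1 mL/well, exposed to ATRA (1.0 × 10^-8 M) plus graded test compound concentrations; 5 days in 5% CO2/air. Cells stained with FITC anti-CD11b, fixed in 0.2% paraformaldehyde, and analysed by flow cytometry for % CD11b-positive cells. IC50 read from activity vs log compound concentration plots; mean of two experiments.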

[1] = The concentration required to inhibit the binding of [3H]ATRA to retinoic acid receptor in human promyelocytic leukemia cells
Homo sapiens = organism: Homo sapiens; assay: Differentiation-inducing activity of the compound. ED1/3 value was obtained from the percentage of the differentiated cells (CD11b-positive cells); No activity at concentrations below 3.0e-6M; format: functional
[2] = Differentiation-inducing activity of the compound. ED1/3 value was obtained from the percentage of the differentiated cells (CD11b-positive cells).; format: functional, Homo sapiens
Procedure, shortened: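 Human promyelocytic leukemia HL-60 cells were exposed to compound alone and scored for differentiation toward mature granulocytes. The read-out was the percentage of CD11b-positive (differentiated) cells, and ED1/3 was derived from these percentages. Activity was judged at concentrations below 3.0 × 10^-6 M. Values are the mean of two experiments.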

SMILES | pIC50 (HL-60) | pIC50 [1] | ED1/3 (Homo sapiens) | ED1/3 [2]
CC1(C)CCC(C)(C)c2cc3c(cc21)CCc1c(-c2ccc(C(=O)O)cc2)c[nH]c1-3 | < 5.52 | 7.49 | – | –
CC1(C)CCC(C)(C)c2cc3c(cc21)CCc1c(-c2ccc(C(=O)O)cc2)cn(Cc2ccccn2)c1-3 | 7.77 | 9.85 | – | –
CC1(C)CCC(C)(C)c2cc3c(cc21)CCc1c(-c2ccc(C(=O)O)cc2)nn(Cc2ccccc2)c1-3 | 7.25 | 8.82 | – | –
CC(C)Oc1cc2c(cc1-c1ccccc1)CCc1c(-c3ccc(C(=O)O)cc3)cn(Cc3cccnc3)c1-2 | 6.52 | 7.52 | – | –
CC1(C)CCC(C)(C)c2cc3c(cc21)CCc1c(-c2ccc(C(=O)O)cc2)n[nH]c1-3 | – | 7.77 | inactive | –
Cn1nc(-c2ccc(C(=O)O)cc2)c2c1-c1cc3c(cc1CC2)C(C)(C)CCC3(C)C | – | 7.80 | inactive | –
CC1(C)Cc2c(-c3ccc(C(=O)O)cc3)cn(Cc3cccnc3)c2-c2cc3c(cc21)C(C)(C)CCC3(C)C | 6.00 | < 7.30 | – | –
CCCCCn1cc(-c2ccc(C(=O)O)cc2)c2c1-c1cc3c(cc1CC2)C(C)(C)CCC3(C)C | 6.28 | 7.72 | – | –
CC1(C)CCC(C)(C)c2cc3c(cc21)CCc1c(-c2ccc(C(=O)O)cc2)cn(Cc2ccco2)c1-3 | 7.29 | 8.47 | – | –
CC1(C)CCC(C)(C)c2cc3c(cc21)CCc1c(-c2ccc(C(=O)O)cc2)cn(C2CC2)c1-3 | 6.44 | 7.85 | – | –
CC1(C)CCC(C)(C)c2cc3c(cc21)CCc1c(-c2ccc(C(=O)O)cc2)cnnc1-3 | < 5.52 | < 7.30 | – | –
Cn1cc(-c2ccc(C(=O)O)cc2)c2c1-c1cc3c(cc1CC2)C(C)(C)CCC3(C)C | 6.70 | < 7.30 | – | –
CC1(C)CCC(C)(C)c2cc3c(cc21)OCc1c(-c2ccc(C(=O)O)cc2)cn(Cc2cccnc2)c1-3 | 7.00 | 7.72 | – | –
CC1(C)CCC(C)(C)c2cc3c(cc21)SCc1c(-c2ccc(C(=O)O)cc2)cn(Cc2cccnc2)c1-3 | 8.25 | 9.80 | – | –
CC(C)Oc1cc2c(cc1Cl)CCc1c(-c3ccc(C(=O)O)cc3)cn(Cc3cccnc3)c1-2 | 6.64 | 8.54 | – | –
CC1=C(/C=C/C(C)=C/C=C/C(C)=C/C(=O)O)C(C)(C)CCC1 [TRETINOIN] | – | 9.20 | – | 340 pM
COc1cc2c(cc1C(C)C)CCc1c(-c3ccc(C(=O)O)cc3)cn(Cc3cccnc3)c1-2 | 6.77 | 7.66 | – | –
CC1(C)CCC(C)(C)c2cc3c(cc21)CCc1c(-c2ccc(C(=O)O)cc2)cn(CC24CC5CC(CC(C5)C2)C4)c1-3 | < 5.52 | < 7.30 | – | –
CC1(C)CCC(C)(C)c2cc3c(cc21)CCc1c(-c2ccc(C(=O)O)cc2)cn(-c2cnccc2Cl)c1-3 | 6.31 | 8.49 | – | –
CC1(C)CCC(C)(C)c2cc3c(cc21)CCc1c(-c2ccc(C(=O)O)cc2)cn(Cc2ccccc2)c1-3 | 6.68 | 8.92 | – | –
Cn1nc2c(c1-c1ccc(C(=O)O)cc1)CCc1cc3c(cc1-2)C(C)(C)CCC3(C)C | – | 7.10 | inactive | –
CC1(C)CCC(C)(C)c2cc3c(cc21)CCc1c(-c2ccc(C(=O)O)cc2)ccnc1-3 | < 5.52 | < 7.30 | – | –
CC1(C)CCC(C)(C)c2cc(-c3cc(-c4ccc(C(=O)O)cc4)[nH]n3)ccc21 | – | 7.72 | – | 900 pM
CC1(C)CCC(C)(C)c2cc3c(cc21)CCc1c(-c2ccc(C(=O)O)cc2)cn(Cc2cccs2)c1-3 | 6.27 | 8.35 | – | –
CC1(C)CCC(C)(C)c2cc3c(cc21)CCc1c(-c2ccc(C(=O)O)cc2)csc1-3 | 5.62 | < 8.30 | – | –
CC1(C)CCC(C)(C)c2cc3c(cc21)CCCc1c(-c2ccc(C(=O)O)cc2)cn(Cc2cccnc2)c1-3 | 7.11 | 8.33 | – | –
CC1(C)CCC(C)(C)c2cc3c(cc21)CCc1c(-c2ccc(C(=O)O)cc2)cn(CCc2ccccn2)c1-3 | 5.89 | 7.80 | – | –

Continued, in another order:

pIC50 (HL-60) | pIC50 [1] | SMILES | ED1/3 (Homo sapiens) | ED1/3 [2]
5.96 | 7.89 | CC1(C)CCSc2cc3c(cc21)CCc1c(-c2ccc(C(=O)O)cc2)cn(Cc2cccnc2)c1-3 | – | –
7.08 | 8.64 | CC1(C)CCC(C)(C)c2cc3c(cc21)CCc1c(-c2ccc(C(=O)O)cc2)cn(Cc2ccncc2)c1-3 | – | –
5.80 | < 7.30 | CC1(C)CCOc2cc3c(cc21)CCc1c(-c2ccc(C(=O)O)cc2)cn(Cc2cccnc2)c1-3 | – | –
7.43 | 8.43 | Cc1cc2c(cc1OC(C)C)-c1c(c(-c3ccc(C(=O)O)cc3)cn1Cc1cccnc1)CC2 | – | –
7.16 | 9.01 | CC(C)Oc1cc2c(cc1C(C)C)CCc1c(-c3ccc(C(=O)O)cc3)cn(Cc3cccnc3)c1-2 | – | –
8.89 | 9.04 | CC1(C)CCC(C)(C)c2cc3c(cc21)CCc1c(-c2ccc(C(=O)O)cc2)nn(Cc2cccnc2)c1-3 | – | –
7.11 | 7.96 | CC1(C)CCC(C)(C)c2cc3c(ccc4c(-c5ccc(C(=O)O)cc5)cn(Cc5cccnc5)c43)cc21 | – | –
6.52 | < 7.30 | CC1(C)CCC(C)(C)c2cc3c(cc21)CCc1c(-c2ccc(C(=O)O)cc2)coc1-3 | – | –
8.31 | 9.47 | CC1(C)CCC(C)(C)c2cc3c(cc21)CCc1c(-c2ccc(C(=O)O)cc2)cn(Cc2cccnc2)c1-3 | – | –
7.48 | 9.23 | CC1(C)CCC(C)(C)c2cc3c(cc21)CCc1c(-c2ccc(C(=O)O)cc2)cn(-c2cccnc2)c1-3 | – | –
6.19 | 8.25 | COc1ccncc1-n1cc(-c2ccc(C(=O)O)cc2)c2c1-c1cc3c(cc1CC2)C(C)(C)CCC3(C)C | – | –
